{"data": "Results collected from several papers", "note": "Each line is one published result; the experiments were not run side by side."}
{"SMILES": "CC1(C)NC(=O)N(c2ccc(F)c(OC(F)(F)F)c2)C1=O", "assay": "HPLC", "setting": "pH 7.4", "measurement": "chromatographic logD", "result": 2.9}
{"SMILES": "COc1ccc2c(c1)CN(C(=O)CCN1CCC(Cc3ccccc3)CC1)CC[S@@+]2[O-]", "test system": "male human, plasma", "setting": "intravenous, 0.6 mg/kg, healthy volunteers", "measurement": "clearance", "result": "175 mL/min"}
{"SMILES": "C[C@]1(O)CCCN(c2nc(Nc3ccc(S(=O)(=O)N[C@H]4CC[C@H](CN5CCN(c6ccc(C7CCC(=O)NC7=O)c(F)c6)CC5)CC4)cc3F)ncc2C(F)(F)F)C1 (stereo partly drawn)", "assay": "metabolic stability", "test system": "rat, liver microsomes", "setting": "1 µM", "measurement": "scaled CLint", "result": "< 21 mL/min/kg"}
{"SMILES": "COCC(=O)N1CCC[C@H](C(=O)NCc2nc(-c3ccccc3)cs2)C1", "assay": "metabolic stability", "test system": "male Sprague-Dawley rat, liver microsomes", "setting": "0.5 µM", "measurement": "microsomal CLint", "result": "19 µL/min/mg"}
{"SMILES": "Clc1ccc(Nc2ncnc3ccc(-c4cccc(N5CCOCC5)c4)cc23)cc1Cl", "assay": "shake flask", "test system": "aqueous buffer", "setting": "pH 7.4", "measurement": "logD", "result": "> 4.2"}
{"SMILES": "C[C@H]1CN(c2ccc(C3CCC(=O)NC3=O)cc2F)CCN1CC12CCC(NS(=O)(=O)c3ccc(Nc4ncc(C(F)(F)F)c(N5CCC[C@](C)(O)C5)n4)c(F)c3)(CC1)CO2 (stereo partly drawn)", "assay": "metabolic stability", "test system": "human, liver microsomes", "setting": "1 µM", "measurement": "scaled CLint", "result": "22 mL/min/kg"}
{"SMILES": "c1cc(-c2ccc3ncnc(Nc4ncco4)c3c2)nc(N2CCOCC2)c1", "assay": "shake flask", "test system": "aqueous buffer", "setting": "pH 7.4", "measurement": "logD", "result": 3.1}
{"SMILES": "Cc1cc(S(=O)(=O)N[C@H]2CC[C@H](CN3CCN(c4cccc(NC5CCC(=O)NC5=O)c4)CC3)CC2)ccc1Nc1ncc(C(F)(F)F)c(N2CCC[C@](C)(O)C2)n1 (stereo partly drawn)", "assay": "metabolic stability", "test system": "rat, liver microsomes", "setting": "1 µM", "measurement": "scaled CLint", "result": "< 21 mL/min/kg"}
{"SMILES": "CC(C)n1c(C2CCNCC2)nc2c([N+](=O)[O-])c(Br)c(Br)cc21", "test system": "human, urine", "setting": "oral, 50 mg, single dose", "measurement": "renal clearance", "result": "14.5 mL/min"}
{"SMILES": "O=C1NC2(CCS(=O)(=O)CC2)C(=O)N1c1ccc(F)c(C(F)(F)F)c1", "assay": "HPLC", "setting": "pH 7.4", "measurement": "chromatographic logD", "result": 2.6}
{"SMILES": "CC(C)(N)COCC(=O)N1CCC[C@H](C(=O)NCc2nc(-c3ccc(C(F)(F)F)cc3)cs2)C1", "assay": "metabolic stability", "test system": "male Sprague-Dawley rat, hepatocytes", "setting": "0.5 µM", "measurement": "scaled CLint", "result": "21 mL/min/kg"}
{"SMILES": "CC1(C(F)(F)F)NC(=O)N(c2ccc(F)c(C(F)(F)F)c2)C1=O (stereo not drawn)", "assay": "HPLC", "setting": "pH 7.4", "measurement": "chromatographic logD", "result": 3.5}
{"SMILES": "N[C@@H](COCC(=O)N1CCC[C@H](C(=O)NCc2nc(-c3ccc(C(F)(F)F)cc3)cs2)C1)c1ccccc1", "assay": "metabolic stability", "test system": "human, liver microsomes", "setting": "0.5 µM", "measurement": "microsomal CLint", "result": "65 µL/min/mg"}
{"SMILES": "Cc1cc(N2C(=O)NC(C)(C)C2=O)cc(C(F)(F)F)n1", "assay": "HPLC", "setting": "pH 7.4", "measurement": "chromatographic logD", "result": 2.2}
{"SMILES": "O=c1c2c([nH]c3ccc(F)c(Oc4ccc(OC(F)(F)F)cc4)c13)CCCC2", "assay": "metabolic stability", "test system": "human, liver microsomes", "setting": "1 µM, pH 7.4", "measurement": "microsomal CLint", "result": "92.7 µL/min/mg"}
{"SMILES": "Cc1cc(S(=O)(=O)NC2CC(N3CCN(CC4CCN(c5ccc6c(c5F)n(C)c(=O)n6C5CCC(=O)NC5=O)CC4)CC3)C2)ccc1Nc1ncc(C(F)(F)F)c(N2CCCC(C)(O)C2)n1 (stereo not drawn)", "assay": "metabolic stability", "test system": "rat, liver microsomes", "setting": "1 µM", "measurement": "scaled CLint", "result": "< 21 mL/min/kg"}
{"SMILES": "CN1CCN(c2cccc(-c3ccc4ncnc(Nc5ccc(Cl)c(Cl)c5)c4c3)c2)CC1", "assay": "shake flask", "test system": "aqueous buffer", "setting": "pH 7.4", "measurement": "logD", "result": "> 4.1"}
{"SMILES": "COCC(=O)N1CCC[C@H](C(=O)NCc2nc(-c3ccc(C#N)cc3)cs2)C1", "assay": "metabolic stability", "test system": "male Sprague-Dawley rat, liver microsomes", "setting": "0.5 µM", "measurement": "scaled CLint", "result": "30 mL/min/kg"}
{"SMILES": "CC(C)C[C@H](NC(=O)[C@H](CC(C)C)NC(=O)[C@H](Cc1c[nH]c2ccccc12)NC(=O)[C@H](CCC(=O)O)NC(=O)[C@@H](NC(=O)[C@H](Cc1ccccc1)NC(=O)[C@H](CCC(=O)O)NC(=O)[C@H](CCCCNC(=O)COCCOCCNC(=O)COCCOCCNC(=O)CC[C@H](NC(=O)CCCCCCCCCCCCCCCCCCC(=O)O)C(=O)O)NC(=O)[C@H](C)NC(=O)[C@H](CCCCN)NC(=O)[C@H](CCCCN)NC(=O)[C@H](CCC(=O)O)NC(=O)[C@H](CC(=O)O)NC(=O)[C@H](CC(C)C)NC(=O)[C@H](Cc1ccc(O)cc1)NC(=O)[C@H](CCCCN)NC(=O)[C@H](CO)NC(=O)[C@H](Cc1ccc(O)cc1)NC(=O)[C@H](CC(=O)O)NC(=O)[C@H](CO)NC(=O)[C@@H](NC(=O)[C@H](Cc1ccccc1)NC(=O)[C@@H](NC(=O)CNC(=O)[C@H](CCC(N)=O)NC(=O)C(C)(C)NC(=O)[C@@H](N)Cc1c[nH]cn1)[C@@H](C)O)[C@@H](C)O)C(C)C)C(=O)N[C@@H](CCC(=O)O)C(=O)NCC(=O)NCC(=O)N1CCC[C@H]1C(=O)N[C@@H](CO)C(=O)N[C@@H](CO)C(=O)NCC(N)=O", "test system": "human, plasma", "setting": "subcutaneous, 16 mg, multiple doses, patients", "measurement": "CL/F", "result": "0.5 mL/min"}
{"SMILES": "Cc1cc(S(=O)(=O)N[C@]2(C)C[C@H](N3CCN(CC4CCN(c5ccc6c(c5F)n(C)c(=O)n6C5CCC(=O)NC5=O)CC4)CC3)C2)ccc1Nc1ncc(C(F)(F)F)c(N2CCC[C@](C)(O)C2)n1 (stereo partly drawn)", "assay": "metabolic stability", "test system": "rat, liver microsomes", "setting": "1 µM", "measurement": "scaled CLint", "result": "< 21 mL/min/kg"}
{"SMILES": "O=c1c2c([nH]c3c(Oc4ccc(OC(F)(F)F)cc4)cccc13)CCCC2", "assay": "metabolic stability", "test system": "human, liver microsomes", "setting": "1 µM, pH 7.4", "measurement": "microsomal CLint", "result": "21 µL/min/mg"}
{"SMILES": "CCOCC(=O)N1CC[C@@H](C)[C@H](C(=O)NCc2nc(-c3ccc(C)nc3)cs2)C1 (racemic)", "assay": "metabolic stability", "test system": "human, liver microsomes", "setting": "0.5 µM", "measurement": "microsomal CLint", "result": "6.9 µL/min/mg"}
{"SMILES": "CNS(=O)(=O)c1ccc(Nc2ncc(C(F)(F)F)c(N3CCC(C)(O)CC3)n2)c(C)c1", "assay": "metabolic stability", "test system": "rat, liver microsomes", "setting": "1 µM", "measurement": "scaled CLint", "result": "38 mL/min/kg"}
{"SMILES": "CN1CCN(c2cccc(-c3ccc4ncnc(Nc5ncco5)c4c3)c2)CC1", "assay": "shake flask", "test system": "aqueous buffer", "setting": "pH 7.4", "measurement": "logD", "result": 3.3}
{"SMILES": "CCC(F)(F)c1cc(N2C(=O)NC(C)(C)C2=O)ccc1F", "assay": "HPLC", "setting": "pH 7.4", "measurement": "chromatographic logD", "result": 2.9}
{"SMILES": "c1ccc(Oc2ccc(Nc3c4c(nc5ccccc35)CCC4)cc2)cc1", "assay": "HPLC", "setting": "pH 7.4", "measurement": "chromatographic logD", "result": "> 5.3"}
{"SMILES": "Cc1ccc(-c2csc(CNC(=O)[C@H]3CCCN(C(=O)[C@H]4CCC(C)(C)O4)[C@H]3C)n2)cn1", "assay": "metabolic stability", "test system": "male Sprague-Dawley rat, liver microsomes", "setting": "0.5 µM", "measurement": "microsomal CLint", "result": "197 µL/min/mg"}
{"SMILES": "Cc1cc(S(=O)(=O)NC2CC(N3CC[C@@H](OC4CN(c5cccc6c5n(C)c(=O)n6C5CCC(=O)NC5=O)C4)[C@H](F)C3)C2)ccc1Nc1ncc(C(F)(F)F)c(N2CCC[C@](C)(O)C2)n1 (stereo partly drawn)", "assay": "metabolic stability", "test system": "human, liver microsomes", "setting": "1 µM", "measurement": "scaled CLint", "result": "28 mL/min/kg"}
{"SMILES": "CCONC(=O)N1CCC[C@H](C(=O)N[C@H](C)c2nc(-c3ccc(C#N)cc3)cs2)C1", "assay": "metabolic stability", "test system": "male Sprague-Dawley rat, liver microsomes", "setting": "0.5 µM", "measurement": "microsomal CLint", "result": "29 µL/min/mg"}
{"SMILES": "CCS(=O)(=O)N1CCC2(CC1)NC(=O)N(c1ccc(F)c(C(F)(F)F)c1)C2=O", "assay": "HPLC", "setting": "pH 7.4", "measurement": "chromatographic logD", "result": 3.1}
{"SMILES": "CN1CCC(Oc2ccc3c(=O)c4c(F)cc(Cl)cc4[nH]c3c2)CC1", "assay": "metabolic stability", "test system": "human, liver microsomes", "setting": "1 µM, pH 7.4", "measurement": "microsomal CLint", "result": "24.9 µL/min/mg"}
{"SMILES": "CC1(C)NC(=O)N(c2ccc(F)c(S(C)(=O)=O)c2)C1=O", "assay": "HPLC", "setting": "pH 7.4", "measurement": "chromatographic logD", "result": 1.2}
{"SMILES": "CCN(CC)CCCOc1ccc2c(=O)c3c([nH]c2c1)CCCC3", "assay": "metabolic stability", "test system": "human, liver microsomes", "setting": "1 µM, pH 7.4", "measurement": "microsomal CLint", "result": "5.53 µL/min/mg"}
